Test results published in ChEMBL document CHEMBL2062429, “Structure-based design, synthesis, and biological evaluation of dihydroquinazoline-derived potent β-secretase inhibitors” (Bioorg Med Chem Lett, 2012).

Key:
Beta-secretase 1 = Beta-secretase 1 (Homo sapiens, UniProt P56817); test: Inhibition of recombinant beta-secretase 1
[1] = Inhibition of beta-secretase in neuroblastoma cells assessed as inhibition of amyloid beta production; type: cell-based; conditions: Homo sapiens
Outline: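 Cell-based assay in neuroblastoma cells. IC50 is reported as an average value.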

Beta-secretase 1, sequence (P56817 whole entry): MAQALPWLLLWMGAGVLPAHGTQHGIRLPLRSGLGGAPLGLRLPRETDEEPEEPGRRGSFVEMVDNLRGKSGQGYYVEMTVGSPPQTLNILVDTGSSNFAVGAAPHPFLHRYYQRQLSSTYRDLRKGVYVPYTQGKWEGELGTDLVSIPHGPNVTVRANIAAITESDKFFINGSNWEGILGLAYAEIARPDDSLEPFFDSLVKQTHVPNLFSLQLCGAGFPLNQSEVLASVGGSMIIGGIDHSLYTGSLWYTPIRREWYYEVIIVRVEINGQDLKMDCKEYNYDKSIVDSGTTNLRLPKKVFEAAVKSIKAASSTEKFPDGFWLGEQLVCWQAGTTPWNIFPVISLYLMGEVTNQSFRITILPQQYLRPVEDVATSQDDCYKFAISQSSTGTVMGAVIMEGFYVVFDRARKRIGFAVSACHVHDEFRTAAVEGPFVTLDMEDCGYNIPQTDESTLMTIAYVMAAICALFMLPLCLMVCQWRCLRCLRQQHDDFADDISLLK

SMILES: Cc1nc(C(C)N(C(=O)CC[C@@H](C2CCCCC2)N2Cc3cc(Oc4ccccc4)ccc3N=C2N)C2CCCCC2)cs1 (stereo partly drawn)
- Ki (Beta-secretase 1): 104 nM

SMILES: CN(C(=O)CC[C@@H](c1ccccc1)N1Cc2cc(Oc3ccccc3)ccc2N=C1N)C1CCCCC1
- Ki (Beta-secretase 1): 164 nM
- IC50 [1]: 482 nM

SMILES: NC1=Nc2ccc(Oc3ccccc3)cc2CN1[C@@H](CCC(=O)N(Cc1cn[nH]c1)C1CCCCC1)C1CCCCC1
- Ki (Beta-secretase 1): 23 nM

SMILES: CN(C(=O)OC[C@@H](c1ccccc1)N1Cc2cc(Oc3ccccc3)ccc2N=C1N)C1CCCCC1
- Ki (Beta-secretase 1): 783 nM
- IC50 [1]: 3400 nM

SMILES: Cn1cc(CN(C(=O)CC[C@@H](C2CCCCC2)N2Cc3cc(Oc4ccccc4)ccc3N=C2N)C2CCCCC2)cn1
- Ki (Beta-secretase 1): 11 nM
- IC50 [1]: 23 nM

SMILES: Cc1nc(CCN(C(=O)CC[C@@H](C2CCCCC2)N2Cc3cc(Oc4ccccc4)ccc3N=C2N)C2CCCCC2)cs1
- Ki (Beta-secretase 1): 106 nM

SMILES: CC(C)c1nc(CN(C(=O)CC[C@@H](C2CCCCC2)N2Cc3cc(Oc4ccccc4)ccc3N=C2N)C2CCCCC2)cs1
- Ki (Beta-secretase 1): 144 nM

SMILES: CN(C(=O)CC[C@@H](C1CCCCC1)N1Cc2cc(Oc3ccccc3)ccc2N=C1N)C1CCCCC1
- IC50 [1]: 71 nM

SMILES: CN(C(=O)OC[C@@H](C1CCCCC1)N1Cc2cc(Oc3ccccc3)ccc2N=C1N)C1CCCCC1
- Ki (Beta-secretase 1): 37.5 nM

SMILES: Cc1nc(CN(C(=O)CC[C@@H](C2CCCCC2)N2Cc3cc(Oc4ccccc4)ccc3N=C2N)C2CCCCC2)cs1
- Ki (Beta-secretase 1): 79 nM
- IC50 [1]: 390 nM

SMILES: NC1=Nc2ccc(Oc3ccccc3)cc2CN1[C@@H](COC(=O)NC1CCCCC1)C1CCCCC1
- Ki (Beta-secretase 1): 60 nM

SMILES: CN(C(=O)OC[C@@H](C1CCCOC1)N1Cc2cc(Oc3ccccc3)ccc2N=C1N)C1CCCCC1 (mixture of isomers)
- Ki (Beta-secretase 1): 104 nM
- IC50 [1]: 1100 nM

SMILES: Cc1nc(CN(C(=O)OC[C@@H](C2CCCCC2)N2Cc3cc(Oc4ccccc4)ccc3N=C2N)C2CCCCC2)cs1
- Ki (Beta-secretase 1): 1460 nM

SMILES: CN(C(=O)CC[C@@H]([C@H]1CCCOC1)N1Cc2cc(Oc3ccccc3)ccc2N=C1N)C1CCCCC1
- Ki (Beta-secretase 1): 122 nM

SMILES: Cc1[nH]ncc1CN(C(=O)CC[C@@H](C1CCCCC1)N1Cc2cc(Oc3ccccc3)ccc2N=C1N)C1CCCCC1
- Ki (Beta-secretase 1): 39 nM
- IC50 [1]: 51 nM

SMILES: COCc1nc(CN(C(=O)CC[C@@H](C2CCCCC2)N2Cc3cc(Oc4ccccc4)ccc3N=C2N)C2CCCCC2)cs1
- Ki (Beta-secretase 1): 13 nM
- IC50 [1]: 21 nM
